From ChEMBL document CHEMBL1136924 (J Med Chem, 2009)
Activity calls are given as the source filed them.

Assays:
[1] = target: T1, 5-hydroxytryptamine receptor 3A (Rattus norvegicus, UniProt P35563); assay: Displacement of [3H]zacopride from 5HT3 receptor in rat cortex
T1 sequence (P35563 whole entry): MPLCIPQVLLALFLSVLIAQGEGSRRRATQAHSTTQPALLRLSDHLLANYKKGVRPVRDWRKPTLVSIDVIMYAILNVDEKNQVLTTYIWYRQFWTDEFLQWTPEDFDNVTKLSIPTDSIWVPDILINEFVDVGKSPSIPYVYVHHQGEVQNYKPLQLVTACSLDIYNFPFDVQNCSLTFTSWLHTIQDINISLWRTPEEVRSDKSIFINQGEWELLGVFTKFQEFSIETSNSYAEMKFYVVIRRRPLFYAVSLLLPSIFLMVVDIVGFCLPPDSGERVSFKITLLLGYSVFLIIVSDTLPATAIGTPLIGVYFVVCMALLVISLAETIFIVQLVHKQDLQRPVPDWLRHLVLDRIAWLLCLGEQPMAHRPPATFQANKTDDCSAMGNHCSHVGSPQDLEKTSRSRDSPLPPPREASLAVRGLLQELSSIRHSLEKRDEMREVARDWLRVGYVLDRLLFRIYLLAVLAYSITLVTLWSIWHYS

[2] = target: T1, 5-hydroxytryptamine receptor 3A; assay: Displacement of [3H]LY278584 from 5HT3 receptor in rat cortical homogenate
[3] = target: T2, 5-hydroxytryptamine receptor 3A (Cavia porcellus) (UniProt O70212); assay: Agonist activity at 5HT3 receptor in voltage-stimulated guinea pig left atrium assessed as positive inotropic potency; format: functional, tissue-based; conditions: Cardiac atrium
T2 sequence (whole entry): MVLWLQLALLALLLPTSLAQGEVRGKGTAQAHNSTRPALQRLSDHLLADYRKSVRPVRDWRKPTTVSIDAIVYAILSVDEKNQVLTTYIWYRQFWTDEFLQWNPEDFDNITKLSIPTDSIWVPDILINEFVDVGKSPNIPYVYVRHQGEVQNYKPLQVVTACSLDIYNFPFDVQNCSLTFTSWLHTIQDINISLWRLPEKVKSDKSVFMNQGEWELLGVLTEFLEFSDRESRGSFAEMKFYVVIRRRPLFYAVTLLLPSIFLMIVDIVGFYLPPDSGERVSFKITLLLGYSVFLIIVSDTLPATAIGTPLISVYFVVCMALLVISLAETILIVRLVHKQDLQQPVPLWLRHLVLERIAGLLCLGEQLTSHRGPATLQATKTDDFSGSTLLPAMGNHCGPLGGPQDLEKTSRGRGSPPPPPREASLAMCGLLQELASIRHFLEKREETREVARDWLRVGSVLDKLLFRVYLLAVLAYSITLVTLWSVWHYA
Summary of the method: (§1)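 Isolated guinea pig atria in PSS (Tyrode) with ketanserin 1 µM, 95% O2-5% CO2, pH 7.4, 35 °C. Right atrium beating spontaneously (rate); left atrium paced 1 Hz, 0.6-0.8 ms pulses near 50% threshold (force). Isometric recording after 45-60 min stabilization.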

[4] = target: T2, 5-hydroxytryptamine receptor 3A (Cavia porcellus); assay: Intrinsic activity at 5HT3 receptor in voltage-stimulated guinea pig left atrium assessed as positive inotropic potency relative to serotonin; format: tissue-based; conditions: Cardiac atrium
Summary of the method: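 Electrically paced guinea pig left atrium (1 Hz) in PSS containing ketanserin 1 µM, pH 7.4, 35 °C. Contractile force recorded isometrically while cumulative concentrations of 0.1-100 µM were added (DMSO ≤0.3%). Intrinsic activity is expressed as the maximal response relative to that of 5-HT.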

[5] = target: T2, 5-hydroxytryptamine receptor 3A (Cavia porcellus); assay: Agonist activity at 5HT3 receptor in spontaneously beating guinea pig right atrium assessed as positive chronotropic potency; format: functional, tissue-based; conditions: Cardiac atrium; summary of the method: as §1
[6] = target: T2, 5-hydroxytryptamine receptor 3A (Cavia porcellus); assay: Intrinsic activity at 5HT3 receptor in spontaneously beating guinea pig right atrium assessed as positive chronotropic potency relative to serotonin; conditions: Cardiac atrium
Summary of the method: (§2)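 Guinea pig left and right atria were hung in a 15 mL bath of PSS (pH 7.4, 95% O2-5% CO2, 35 °C) with ketanserin 1 µM. The right atrium beat spontaneously; the left was paced at 1 Hz. Cumulative doses (0.1-100 µM; DMSO ≤0.3%) were added after 45-60 min stabilization. Rate or isometric force was recorded. EC50 came from Probit analysis, n≥4. Intrinsic activity was taken relative to 5-HT.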

[7] = target: T3, 5-hydroxytryptamine receptor 1A (Rattus norvegicus, UniProt P19327); assay: Displacement of [3H]8-OHDPAT from 5HT1A receptor in rat hippocampus; format: tissue-based
T3 sequence (P19327 whole entry): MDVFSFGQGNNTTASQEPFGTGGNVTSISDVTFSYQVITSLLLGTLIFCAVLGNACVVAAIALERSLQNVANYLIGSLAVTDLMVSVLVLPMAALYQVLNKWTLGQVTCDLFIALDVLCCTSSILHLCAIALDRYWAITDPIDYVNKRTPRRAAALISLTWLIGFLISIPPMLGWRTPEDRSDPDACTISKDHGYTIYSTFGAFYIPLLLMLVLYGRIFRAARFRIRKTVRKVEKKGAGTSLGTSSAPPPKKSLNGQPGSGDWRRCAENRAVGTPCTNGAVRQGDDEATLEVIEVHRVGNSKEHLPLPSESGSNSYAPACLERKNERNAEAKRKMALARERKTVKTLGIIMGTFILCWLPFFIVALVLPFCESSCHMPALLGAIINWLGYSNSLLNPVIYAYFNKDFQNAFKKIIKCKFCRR

[8] = target: 5-hydroxytryptamine receptor 2A (Rattus norvegicus, UniProt P14842); assay: Displacement of [3H]ketanserin from 5HT2A receptor in rat cortex
5-hydroxytryptamine receptor 2A, sequence (P14842 whole entry): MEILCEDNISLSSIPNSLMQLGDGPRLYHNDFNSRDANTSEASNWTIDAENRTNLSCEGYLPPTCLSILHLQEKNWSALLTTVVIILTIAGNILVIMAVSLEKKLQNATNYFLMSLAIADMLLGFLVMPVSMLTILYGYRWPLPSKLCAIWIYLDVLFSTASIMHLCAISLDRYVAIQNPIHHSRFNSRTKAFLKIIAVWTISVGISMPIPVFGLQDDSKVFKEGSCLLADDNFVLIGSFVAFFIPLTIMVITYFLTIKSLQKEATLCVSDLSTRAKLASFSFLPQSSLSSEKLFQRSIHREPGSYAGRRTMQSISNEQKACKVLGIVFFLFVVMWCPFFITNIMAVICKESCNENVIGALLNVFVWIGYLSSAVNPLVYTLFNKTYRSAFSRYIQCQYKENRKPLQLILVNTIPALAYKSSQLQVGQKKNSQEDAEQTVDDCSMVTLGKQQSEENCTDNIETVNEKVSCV

[9] = target: 5-hydroxytryptamine receptor 4 (Cavia porcellus, UniProt O70528); assay: Displacement of [3H]GR-113808 from 5HT4 receptor in guinea pig striatum
5-hydroxytryptamine receptor 4, sequence (O70528 whole entry): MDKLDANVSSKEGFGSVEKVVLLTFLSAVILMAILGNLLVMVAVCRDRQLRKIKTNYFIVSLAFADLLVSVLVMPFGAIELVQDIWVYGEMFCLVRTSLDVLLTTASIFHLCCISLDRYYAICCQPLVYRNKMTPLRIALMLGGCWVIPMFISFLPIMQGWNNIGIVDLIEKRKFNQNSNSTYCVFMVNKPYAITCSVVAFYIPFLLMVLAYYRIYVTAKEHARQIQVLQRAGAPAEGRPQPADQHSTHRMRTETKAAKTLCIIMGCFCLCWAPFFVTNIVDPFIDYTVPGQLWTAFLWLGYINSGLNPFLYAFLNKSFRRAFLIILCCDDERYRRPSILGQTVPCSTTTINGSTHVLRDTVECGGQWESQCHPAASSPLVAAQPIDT

[10] = target: T4, Adrenergic receptor alpha-1 (Rattus norvegicus, UniProt P15823+P23944+P43140); assay: Displacement of [3H]prazosin from adrenergic alpha1 receptor in rat cortex
T4 sequence (P15823 whole entry): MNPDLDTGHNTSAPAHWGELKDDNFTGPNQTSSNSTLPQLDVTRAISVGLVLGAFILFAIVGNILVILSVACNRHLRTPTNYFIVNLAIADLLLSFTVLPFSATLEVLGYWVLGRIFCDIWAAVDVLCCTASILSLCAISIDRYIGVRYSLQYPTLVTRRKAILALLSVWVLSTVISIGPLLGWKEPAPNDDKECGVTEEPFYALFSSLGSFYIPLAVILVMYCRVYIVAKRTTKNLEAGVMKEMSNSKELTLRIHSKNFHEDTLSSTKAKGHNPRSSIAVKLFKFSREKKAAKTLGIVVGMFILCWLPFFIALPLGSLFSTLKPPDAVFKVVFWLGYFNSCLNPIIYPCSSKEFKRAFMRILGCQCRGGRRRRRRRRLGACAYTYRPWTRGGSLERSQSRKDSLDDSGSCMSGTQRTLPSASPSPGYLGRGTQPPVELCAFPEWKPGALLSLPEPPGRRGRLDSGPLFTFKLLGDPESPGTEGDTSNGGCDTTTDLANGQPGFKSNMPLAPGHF
T4 sequence (P23944 whole entry): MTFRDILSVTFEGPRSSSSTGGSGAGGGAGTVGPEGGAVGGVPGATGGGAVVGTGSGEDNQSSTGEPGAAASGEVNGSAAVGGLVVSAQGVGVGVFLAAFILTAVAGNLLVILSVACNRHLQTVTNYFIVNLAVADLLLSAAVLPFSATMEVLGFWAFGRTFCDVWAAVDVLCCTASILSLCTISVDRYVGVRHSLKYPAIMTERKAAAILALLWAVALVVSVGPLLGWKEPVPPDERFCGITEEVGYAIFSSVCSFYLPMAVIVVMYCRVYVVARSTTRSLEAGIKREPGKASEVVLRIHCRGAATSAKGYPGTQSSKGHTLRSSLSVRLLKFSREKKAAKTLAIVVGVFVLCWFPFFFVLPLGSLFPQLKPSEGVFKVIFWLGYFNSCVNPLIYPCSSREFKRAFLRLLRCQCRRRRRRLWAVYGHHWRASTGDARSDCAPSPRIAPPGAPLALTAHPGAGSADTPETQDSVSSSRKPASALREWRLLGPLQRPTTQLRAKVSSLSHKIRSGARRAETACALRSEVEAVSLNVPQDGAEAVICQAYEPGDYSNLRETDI
T4 sequence (P43140 whole entry): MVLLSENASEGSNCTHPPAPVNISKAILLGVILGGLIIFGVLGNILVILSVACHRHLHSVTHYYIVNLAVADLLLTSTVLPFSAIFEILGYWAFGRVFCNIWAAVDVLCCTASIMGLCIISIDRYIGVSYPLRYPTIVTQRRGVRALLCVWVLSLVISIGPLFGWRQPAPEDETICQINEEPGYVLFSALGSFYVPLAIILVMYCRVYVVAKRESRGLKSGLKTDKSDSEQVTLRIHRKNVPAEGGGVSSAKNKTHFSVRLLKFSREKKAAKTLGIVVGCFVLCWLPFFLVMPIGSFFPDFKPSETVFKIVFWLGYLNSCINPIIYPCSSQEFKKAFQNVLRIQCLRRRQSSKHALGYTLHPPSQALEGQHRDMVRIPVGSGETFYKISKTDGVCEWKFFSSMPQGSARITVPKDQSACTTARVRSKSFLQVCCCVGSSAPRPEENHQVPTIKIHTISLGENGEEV

[11] = target: T5, Alpha-2A adrenergic receptor (Rattus norvegicus, UniProt P22909); assay: Displacement of [3H]RX821002 from adrenergic alpha2 receptor in rat cortex
T5 sequence (P22909 whole entry): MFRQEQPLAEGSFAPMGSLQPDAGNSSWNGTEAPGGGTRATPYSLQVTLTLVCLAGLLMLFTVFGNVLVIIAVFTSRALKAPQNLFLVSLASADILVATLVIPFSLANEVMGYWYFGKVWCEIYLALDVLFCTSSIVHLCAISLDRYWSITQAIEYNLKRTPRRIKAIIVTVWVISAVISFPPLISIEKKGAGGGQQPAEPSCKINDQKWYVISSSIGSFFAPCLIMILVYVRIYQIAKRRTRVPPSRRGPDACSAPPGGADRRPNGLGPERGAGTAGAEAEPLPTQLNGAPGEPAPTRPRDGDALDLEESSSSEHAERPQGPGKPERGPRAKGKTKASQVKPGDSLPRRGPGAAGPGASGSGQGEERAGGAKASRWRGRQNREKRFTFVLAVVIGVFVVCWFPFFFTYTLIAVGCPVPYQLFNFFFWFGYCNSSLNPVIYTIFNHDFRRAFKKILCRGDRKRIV

D(1A) dopamine receptor = D(1A) dopamine receptor (Rattus norvegicus, UniProt P18901); assay: Displacement of [3H]SCH-23390 from dopamine D1 receptor in rat striatum
D(1A) dopamine receptor, sequence (P18901 whole entry): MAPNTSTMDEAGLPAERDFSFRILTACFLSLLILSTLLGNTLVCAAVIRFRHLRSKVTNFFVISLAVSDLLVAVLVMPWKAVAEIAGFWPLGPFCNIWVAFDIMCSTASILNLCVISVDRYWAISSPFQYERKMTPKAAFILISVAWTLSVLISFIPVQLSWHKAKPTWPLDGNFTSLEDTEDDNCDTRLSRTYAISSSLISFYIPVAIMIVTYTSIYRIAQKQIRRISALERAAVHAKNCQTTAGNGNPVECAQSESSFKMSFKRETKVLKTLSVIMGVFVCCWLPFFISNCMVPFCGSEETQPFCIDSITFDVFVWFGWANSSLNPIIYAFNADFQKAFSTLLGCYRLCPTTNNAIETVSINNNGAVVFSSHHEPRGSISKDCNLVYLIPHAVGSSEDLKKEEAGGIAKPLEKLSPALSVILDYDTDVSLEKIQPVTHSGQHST

D(2) dopamine receptor = D(2) dopamine receptor (Rattus norvegicus, UniProt P61169); assay: Displacement of [3H]spiperone from dopamine D2 receptor in rat striatum
D(2) dopamine receptor, sequence (P61169 whole entry): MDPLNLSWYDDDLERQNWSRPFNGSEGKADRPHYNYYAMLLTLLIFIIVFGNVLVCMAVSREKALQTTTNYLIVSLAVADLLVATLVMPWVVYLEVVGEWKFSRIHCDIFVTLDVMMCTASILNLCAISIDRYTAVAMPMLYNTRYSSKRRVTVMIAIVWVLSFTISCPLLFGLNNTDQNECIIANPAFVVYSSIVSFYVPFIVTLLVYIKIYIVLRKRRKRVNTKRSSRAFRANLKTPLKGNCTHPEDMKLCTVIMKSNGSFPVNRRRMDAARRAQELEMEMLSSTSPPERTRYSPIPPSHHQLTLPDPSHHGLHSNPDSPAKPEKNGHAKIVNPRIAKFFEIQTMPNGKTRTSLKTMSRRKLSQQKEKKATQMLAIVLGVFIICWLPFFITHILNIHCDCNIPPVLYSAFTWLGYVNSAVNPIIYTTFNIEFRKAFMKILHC

[12] = target: Muscarinic acetylcholine receptor; assay: Displacement of [3H]QNB from muscarinic receptor in rat cortex
[13] = target: T2, 5-hydroxytryptamine receptor 3A (Cavia porcellus); assay: Agonist activity at 5HT3 receptor in voltage-stimulated guinea pig left atrium assessed as positive inotropic potency at 100 uM; format: functional, tissue-based; conditions: Cardiac atrium; summary of the method: as §2
[14] = target: T2, 5-hydroxytryptamine receptor 3A (Cavia porcellus); assay: Agonist activity at 5HT3 receptor in guinea pig thoracic aorta assessed as positive contractility potency at 100 uM; format: functional, tissue-based
Summary of the method: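 Guinea pig aortic helicoidal strips in PSS at 35 °C, aerated, under 1 g resting force, washed every 20 min for 1 h. Compounds added cumulatively 0.1-100 µM (DMSO vehicle); isometric contraction recorded.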

Rattus norvegicus = assay: Antagonist activity at 5HT3 receptor in iv dosed urethane-anesthetized Sprague-Dawley rat assessed as inhibition of 1-phenylbiguanide-induced bradycardia administered 5 mins before 1-phenylbiguanide challenge measured after 5 to 30 mins post-treatment by von Bezold-Jarisch reflex test; format: functional

SMILES: Fc1ccc2c(c1)nc(N1CCN(Cc3ccccc3)CC1)c1cccn12
- Ki [1]: 13 nM

SMILES: Cc1cccc2nc(N3CCN(CC(=O)NO)CC3)c3cccn3c12
- Ki [2]: 3 nM

SMILES: O=c1[nH]nc(CN2CCN(c3nc4cc(F)ccc4n4cccc34)CC2)[nH]1
- Ki [2]: 17 nM

SMILES: O=c1[nH]nc(CN2CCN(c3nc4cc(F)ccc4n4cccc34)CC2)o1
- Ki [2]: 127 nM

SMILES: Cc1cccc2nc(N3CCN(C(CO)c4ccccc4)CC3)c3cccn3c12 (stereo unspecified)
- Ki [2]: 79 nM

SMILES: Cc1[nH]c2ccc(O)cc2c1CCN
- pD2 [3]: 5.51
- Intrinsic activity [4]: 1
- pD2 [5]: 5.06
- Intrinsic activity [6]: 1

SMILES: N[C@H](CN1CCN(c2nc3cc(F)ccc3n3cccc23)CC1)C(=O)O
- Ki [2]: 1.2 nM
- Ki [7]: 480 nM
- Ki [8]: > 10000 nM
- Ki [9]: > 10000 nM
- Ki [10]: > 10000 nM
- Ki [11]: > 10000 nM
- Ki (D(1A) dopamine receptor): > 10000 nM
- Ki (D(2) dopamine receptor): > 10000 nM
- Ki [12]: > 10000 nM

SMILES: CN1CCN(c2nc3cc(O)ccc3n3cccc23)CC1
- Ki [1]: 0.7 nM

SMILES: CN1CCN(c2nc3cc(F)ccc3n3cccc23)CC1
- Ki [2]: 0.8 nM
- Ki [7]: 138 nM
- Ki [8]: 124 nM
- Ki [9]: > 10000 nM
- pD2 [13]: inactive
- pD2 [5]: 6.79
- Intrinsic activity [6]: 0.6
- pD2 [14]: inactive
- ID50 (Rattus norvegicus): Dose-dependent effect
- ED50 (Rattus norvegicus; read-out: ID50 (the source's name)): 0.6 mg/kg

SMILES: c1ccc2nc(N3CCNCC3)ccc2c1 [QUIPAZINE]
- Ki [2]: 0.96 nM
- Ki [9]: > 10000 nM
